Reference: ChEMBL document CHEMBL3421535, “Antioxidative compounds from Garcinia buchananii stem bark” (J Nat Prod, 2015)
Several values for one entry are separate records, joined by “and”; a condition that tells them apart may be missing. Equal entries are not always repeated.

Experiments:
Format in all cases: physicochemical
[1] = Antioxidant activity assessed as trolox equivalent of APPH radical scavenging activity preincubated for 30 mins followed by APPH addition measured after 90 mins by hydrophilic-ORAC fluorescence assay; conditions: 1.5 h
How it was run: (§1)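 Hydrophilic TEAC (ABTS) or hydrophilic ORAC run by the previously reported method. Each sample was measured in quadruplicate; values are mean ± SD.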

[2] = Antioxidant activity assessed as trolox equivalent of […] radical scavenging activity preincubated for 30 mins followed by […] addition measured after 90 mins by lipophilic-ORAC fluorescence assay; conditions: 1.5 h
How it was run: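 Lipophilic ORAC adapted from the Madrona procedure. Trolox standards (200, 100, 50, 25, 12.5 μM) and sample dilutions were made in 7% (w/v) randomly methylated β-cyclodextrin in acetone/H2O (1:1), which also served as blank. Fluorescein and AAPH were prepared in 10 mM phosphate buffer, pH 7.4. AAPH was added after incubation. Read-out otherwise as H-ORAC; quadruplicate, mean ± SD.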

[3] = Antioxidant activity assessed as trolox equivalent of ABTS radical scavenging activity after 10 mins by hydrophilic-TEAC fluorescence assay; how it was run: as §1
[4] = Antioxidant activity assessed as trolox equivalent of ABTS radical scavenging activity after 10 mins by lipophilic-TEAC […] assay
How it was run: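 Lipophilic ABTS TEAC, a modification of the H-TEAC method. Trolox standards (1000, 500, 250, 125, 62.5 μM) and sample dilutions were prepared in 50% DMSO/H2O. Pure DMSO was added to give 10% final DMSO. Processing and measurement followed H-TEAC; quadruplicate, mean ± SD.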

[5] = Antioxidant activity assessed as H2O2 scavenging activity after 15 mins
How it was run: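 H2O2 scavenging run by the previously reported method. Each sample was measured in triplicate; values are mean ± SD.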

[6] = Antioxidant activity assessed as trolox equivalent of ABTS radical scavenging activity measured for 1 to 6 mins by lipophilic-TEAC […] assay
How it was run: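 Lipophilic TEAC adapted from the hydrophilic ABTS method: Trolox standards (1000, 500, 250, 125, 62.5 μM) and sample dilutions made in 50% DMSO. Pure DMSO added to wells, giving 10% DMSO final. Otherwise processed, measured and handled as in H-TEAC. Quadruplicate analyses, mean ± SD.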

[7] = Antioxidant activity assessed as trolox equivalent of […] radical scavenging activity preincubated for 30 mins followed by […] addition measured every 1.14 mins for 120 mins by lipophilic-ORAC fluorescence assay; conditions: 2 h
How it was run: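 Lipophilic ORAC (modified Madrona procedure): Trolox standards (200–12.5 μM) and samples diluted in 7% RMCD in acetone/water 1:1. Fluorescein and AAPH prepared in 10 mM phosphate buffer pH 7.4. Fluorescein mixed with standard, sample or RMCD blank, incubated as in H-ORAC, then AAPH added. Read-out and data handling as in H-ORAC. Quadruplicate, mean ± SD.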

With `O=C1c2c(O)cc(O)c([C@@H]3C(=O)c4c(O)cc(O)cc4O[C@H]3c3ccc(O)c(O)c3)c2O[C@H](c2ccc(O)c(O)c2)[C@H]1O` as the compound, how does the Activity [1] read?
Its Activity is 13.73 mmolequiv/mmol.

And the Activity [2]?
Its Activity is 15 mmolequiv/mmol.

And the Activity [3]?
The Activity was 5.58 mmolequiv/mmol.

And the Activity [4]?
The Activity was 5.29 mmolequiv/mmol.

And the EC50 [5]?
Its EC50 is 2.8 µM.

With `O=C1c2c(cc(O)c([C@@H]3C(=O)c4c(O)cc(O)cc4O[C@H]3c3ccc(O)c(O)c3)c2O)O[C@H](c2ccc(O)c(O)c2)[C@H]1O` as the compound, how does the Activity [1] read?
Its Activity is 7.54 mmolequiv/mmol.

What about the Activity [2] of the same compound?
Its Activity is 14.56 mmolequiv/mmol.

What about the Activity [3] of the same compound?
The Activity was 3.5 mmolequiv/mmol.

What about the Activity [4] of the same compound?
The Activity was 4.95 mmolequiv/mmol.

What about the EC50 [5] of the same compound?
Its EC50 is 8.5 µM.

What does the source list for `COc1cc(C(=O)c2c(O)cc3c(c2OC)C=CC(C)(C)O3)ccc1O`?
Activity [1]: 2.44 mmolequiv/mmol; Activity [2]: 4.87 mmolequiv/mmol; Activity [3]: 0.4 mmolequiv/mmol; Activity [4]: 1.04 mmolequiv/mmol; EC50 [5]: ≤ 53.4 µM

With `COc1c(O)ccc2c1Oc1cc(O)c(CC=C(C)C)c(O)c1C(=O)O2` as the compound, how does the Activity [1] read?
Its Activity is 2.5 mmolequiv/mmol.

And the Activity [2]?
The Activity was 4.34 mmolequiv/mmol.

What about the Activity [3] of the same compound?
The Activity was 0.89 mmolequiv/mmol.

And the Activity [4]?
The Activity was 1.68 mmolequiv/mmol.

And the EC50 [5]?
The EC50 was no more than 45.4 µM.

Which results are given for `O=C1c2c(O)cc(O)c(-c3coc4cc(O)cc(O)c4c3=O)c2O[C@H](c2ccc(O)c(O)c2)[C@H]1O`?
Activity [1]: 4.38 mmolequiv/mmol; Activity [2]: 6.96 mmolequiv/mmol; Activity [3]: 1.48 mmolequiv/mmol; Activity [4]: 2.92 mmolequiv/mmol; EC50 [5]: 17.5 µM

For `CC(C)=CCc1c(O)cc2oc3c(O)c(O)ccc3c(=O)c2c1O`, which Activity [1] is on record?
The Activity was 1.06 mmolequiv/mmol.

And the Activity [2]?
The Activity was 3.81 mmolequiv/mmol.

What about the Activity [3] of the same compound?
Its Activity is 0.89 mmolequiv/mmol.

What about the Activity [4] of the same compound?
The Activity was 2.96 mmolequiv/mmol.

What about the EC50 [5] of the same compound?
The EC50 was 19.7 µM.

For `O=c1c2cc(O)ccc2oc2cccc(O)c12`, which Activity [1] is on record?
Its Activity is 2.43 mmolequiv/mmol.

And the Activity [2]?
The Activity was 2.95 mmolequiv/mmol.

What about the Activity [3] of the same compound?
Its Activity is 0.4 mmolequiv/mmol.

What about the Activity [4] of the same compound?
Its Activity is 1.33 mmolequiv/mmol.

And the EC50 [5]?
The EC50 was 80.2 µM.

Which Activity [1] does the source give for `O=C1CC(c2ccc(O)cc2)Oc2cc(O)cc(O)c21` (racemic) here?
The Activity was 6.2 mmolequiv/mmol.

What about the Activity [2] of the same compound?
The Activity was 7.35 mmolequiv/mmol.

What about the Activity [3] of the same compound?
Its Activity is 1.98 mmolequiv/mmol.

And the Activity [4]?
The Activity was 2.94 mmolequiv/mmol.

And the EC50 [5]?
The EC50 was 8.6 µM.

What about the Activity [6] of the same compound?
The Activity was 1.14 mMequiv.

For `O=C1c2c(O)cc(O)cc2O[C@H](c2ccc(O)c(O)c2)C1O` (single isomer, unassigned) [(+)-TAXIFOLIN], which Activity [1] is on record?
Its Activity is 6.61 mmolequiv/mmol.

And the Activity [2]?
Its Activity is 9.3 mmolequiv/mmol.

What about the Activity [3] of the same compound?
The Activity was 2.48 mmolequiv/mmol.

And the Activity [4]?
Its Activity is 2.84 mmolequiv/mmol.

What about the EC50 [5] of the same compound?
The EC50 was 11.3 µM.

Which results are given for `Oc1cc(O)c2c(c1)O[C@H](c1ccc(O)c(O)c1)[C@H](O)C2` [(-)-EPICATECHIN]?
Activity [1]: 9.98 mmolequiv/mmol; Activity [2]: 15.69 mmolequiv/mmol; Activity [3]: 3.71 mmolequiv/mmol; Activity [4]: 5.01 mmolequiv/mmol; EC50 [5]: 4.1 µM

With `O=C1O[C@H]([C@@H](O)CO)C(O)=C1O` [ASCORBIC ACID] as the compound, how does the Activity [1] read?
The Activity was 0.62 mmolequiv/mmol.

What about the Activity [2] of the same compound?
The Activity was 0.73 mmolequiv/mmol.

And the Activity [3]?
The Activity was 1.16 mmolequiv/mmol.

What about the Activity [4] of the same compound?
Its Activity is 1.09 mmolequiv/mmol.

And the EC50 [5]?
The EC50 was 24.2 µM.

And the Activity [6]?
Its Activity is 1.05 mMequiv.

What does the source list for `Cc1cc(C(C)(C)C)c(O)c(C(C)(C)C)c1` [BUTYLATED HYDROXYTOLUENE]?
Activity [2]: 0.2 mmolequiv/mmol and 0.12 umolequiv/umol; Activity [4]: 0.76 mmolequiv/mmol; Activity [6]: 0.27 mMequiv

For `CC(C)=CC[C@H]1C[C@@]23C[C@@H](CC=C(C)C)C(C)(C)[C@@](CC=C(C)C)(C(=O)C(C(=O)c4ccc(O)c(O)c4)=C2OC1(C)C)C3=O` [CAMBOGIN], which Activity [1] is on record?
The Activity was 0.6 mmolequiv/mmol.

And the Activity [2]?
The Activity was 3.68 mmolequiv/mmol.

What about the Activity [3] of the same compound?
The Activity was 0.48 mmolequiv/mmol.

What about the Activity [4] of the same compound?
The Activity was 1.67 mmolequiv/mmol.

What about the EC50 [5] of the same compound?
Its EC50 is 83.3 µM.

Which results are given for `C=C(C)[C@@H](CC=C(C)C)C[C@@]12C[C@@H](CC=C(C)C)C(C)(C)[C@@](CC=C(C)C)(C(=O)C(C(=O)c3ccc(O)c(O)c3)=C1O)C2=O` [GARCINOL]?
Activity [1]: 1.28 mmolequiv/mmol; Activity [2]: 3.44 mmolequiv/mmol; Activity [3]: 0.81 mmolequiv/mmol; Activity [4]: 1.92 mmolequiv/mmol; EC50 [5]: 15.7 µM

With `CC1(C)C=Cc2c(cc3oc4c(O)c(O)ccc4c(=O)c3c2O)O1` [JACAREUBIN] as the compound, how does the Activity [1] read?
The Activity was 1.16 mmolequiv/mmol.

What about the Activity [2] of the same compound?
The Activity was 2.74 mmolequiv/mmol.

And the Activity [3]?
The Activity was 0.84 mmolequiv/mmol.

And the Activity [4]?
The Activity was 2.06 mmolequiv/mmol.

And the EC50 [5]?
The EC50 was 26.3 µM.

Which Activity [1] does the source give for `O=c1c(O)c(-c2ccc(O)c(O)c2)oc2cc(O)cc(O)c12` [QUERCETIN] here?
The Activity was 9.36 mmolequiv/mmol.

And the Activity [2]?
Its Activity is 11.94 mmolequiv/mmol.

And the Activity [3]?
Its Activity is 4.85 mmolequiv/mmol.

What about the Activity [4] of the same compound?
Its Activity is 4.84 mmolequiv/mmol.

What about the EC50 [5] of the same compound?
The EC50 was 6.1 µM.

What about the Activity [6] of the same compound?
Its Activity is 3.1 mMequiv.

And the Activity [7]?
The Activity was 10.4 umolequiv/umol.
